These results are taken from ChEMBL document CHEMBL1146885, “Antitumor agents. 254. Synthesis and biological evaluation of novel neo-tanshinlactone analogues as potent anti-breast cancer agents” (2006).

Molecules are shown by their SMILES. In brackets after ≈: the same amount, converted by molar mass. A value given as a limit tells only on which side of the number the result lay.

Holding throughout (format): functional
Conditions in all cases: read-out: ED50 (the source's name)

Assay [1] concerns KB. Put plainly: Cytotoxicity against human KB cells. The method, boiled down:
(§1)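 SRB growth-inhibition assay. Cells grown in RPMI-1640 with 25 mM HEPES, 0.25% sodium bicarbonate, 10% FBS and 100 µg/mL kanamycin. Freshly trypsinized cells seeded at 1500-7500 per well, with compound added from DMSO-diluted stock. After 3 days, attached cells fixed with cold 50% TCA, stained with 0.4% SRB, dye solubilized, A562 read. ED50 = concentration reducing growth 50%, mean of ≥3 independent determinations.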

Assay [2] has as its system MCF7. The experiment in a line: Cytotoxicity against human MCF7 cells expressing ER. The method, boiled down: as §1
The test system of assay [3] is SK-BR-3. Put plainly: Cytotoxicity against human SK-BR-3 cells expressing HER2 and lacking ER. In outline:
as §1

Assay [4] has as its system A-431. The experiment in a line: Cytotoxicity against human A431 cells. In outline: as §1
The subject of assay [5] is Hs-578T. Put plainly: Cytotoxicity against human HS 587-T cells lacking ER. The method, boiled down: as §1
For assay [6], the system named is SW-620. The experiment in a line: Cytotoxicity against human SW620 cells. The method, boiled down:
as §1

The subject of assay [7] is MDA-MB-231. The experiment in a line: Cytotoxicity against human MDA-MB-231 cells lacking ER. In outline: as §1
The subject of assay [8] is ZR-75-1. Put plainly: Cytotoxicity against human ZR-75-1 cells expressing ER. In outline:
as §1

For `CC/C(=C(\c1ccccc1)c1ccc(OCCN(C)C)cc1)c1ccccc1` [TAMOXIFEN], the EC50 in assay [1] was found to be 9 µg/mL (≈ 24.2 µM); in assay [2] it was 5 µg/mL (≈ 13.5 µM); in assay [3], 5 µg/mL (≈ 13.5 µM); in assay [4], 7 µg/mL (≈ 18.8 µM); in assay [5], 7 µg/mL (≈ 18.8 µM); in assay [6] it was 4 µg/mL (≈ 10.8 µM). For the same molecule, the EC50 in assay [7] came to 8.5 µg/mL (≈ 22.9 µM); in assay [8], 3.6 µg/mL (≈ 9.69 µM).

For the molecule `COc1cc2c3occc3c(=O)oc2c2ccccc12`, the EC50 in assay [1] was found to be 9.5 µg/mL (≈ 35.7 µM); in assay [2], 3.4 µg/mL (≈ 12.8 µM); in assay [3] it was 4 µg/mL (≈ 15 µM); in assay [4] it was 9.5 µg/mL (≈ 35.7 µM); in assay [6], 4 µg/mL (≈ 15 µM); in assay [8], 8.5 µg/mL (≈ 31.9 µM).

On to `Cc1cccc2c1ccc1c3occ(C)c3c(=O)oc21`, for which the EC50 is more than 10 µg/mL in assay [1]; 0.6 µg/mL (≈ 2.27 µM) in assay [2]; 0.18 µg/mL (≈ 0.681 µM) in assay [3]; more than 10 µg/mL in assay [4]; 16 µg/mL (≈ 60.5 µM) in assay [5]; more than 10 µg/mL in assay [6]. Moreover, the EC50 in assay [7] is 10 µg/mL (≈ 37.8 µM); in assay [8], 0.25 µg/mL (≈ 0.946 µM).

`COc1cc2c3occ(C)c3c(=O)oc2c2ccccc12`: the EC50 in assay [1] is more than 10 µg/mL; in assay [2], 5 µg/mL (≈ 17.8 µM); in assay [3] it was 8.6 µg/mL (≈ 30.7 µM); in assay [4] it was 9.5 µg/mL (≈ 33.9 µM); in assay [6] it was 9 µg/mL (≈ 32.1 µM); in assay [8], more than 10 µg/mL.

Turning to `Cc1coc2c1c(=O)oc1c3ccccc3c(Cl)cc21`, the EC50 in assay [1] is more than 10 µg/mL; in assay [2], 5 µg/mL (≈ 17.6 µM); in assay [3], 4.5 µg/mL (≈ 15.8 µM); in assay [4] it was 8 µg/mL (≈ 28.1 µM); in assay [6], more than 10 µg/mL; in assay [8] it was 8.6 µg/mL (≈ 30.2 µM).

For the molecule `Cc1cccc2c1ccc1c3occc3c(=O)oc21`, the EC50 in assay [1] was more than 10 µg/mL; in assay [2], 5.5 µg/mL (≈ 22 µM); in assay [3], 8.5 µg/mL (≈ 34 µM); in assay [4], 8.3 µg/mL (≈ 33.2 µM); in assay [6], more than 10 µg/mL; in assay [8] it was more than 10 µg/mL.

`O=c1oc2c3ccccc3c(Cl)cc2c2occc12`: the EC50 was more than 10 µg/mL in assay [1]; 7 µg/mL (≈ 25.9 µM) in assay [2]; more than 10 µg/mL in assay [3]; more than 10 µg/mL in assay [4]; more than 10 µg/mL in assay [6]; more than 10 µg/mL in assay [8].

Turning to `O=c1oc2c3ccccc3ccc2c2occc12`, the EC50 in assay [2] was more than 20 µg/mL; in assay [7], 10.5 µg/mL (≈ 44.4 µM).

For the molecule `CCc1cccc2c1ccc1c3occc3c(=O)oc21`, the EC50 in assay [2] and in assay [7] was more than 10 µg/mL each time.

As for `CCc1cccc2c1ccc1c3occ(C)c3c(=O)oc21`, the EC50 in assay [1] was more than 10 µg/mL; in assay [2] it was 0.45 µg/mL (≈ 1.62 µM); in assay [3] it was 0.1 µg/mL (≈ 0.359 µM); in assay [4], more than 10 µg/mL; in assay [5], 10 µg/mL (≈ 35.9 µM); in assay [6] it was more than 10 µg/mL. Besides, the EC50 in assay [7] was 13.5 µg/mL (≈ 48.5 µM); in assay [8], 0.18 µg/mL (≈ 0.647 µM).

Consider `O=c1oc2c(ccc3ccccc32)c2c1C(O)CO2` (stereo not drawn), for which, in assay [2], the EC50 is 12.5 µg/mL (≈ 49.2 µM).

In the case of `Cc1coc2c1c(=O)oc1c3ccccc3ccc21`, the EC50 stood at 4 µg/mL (≈ 16 µM) in assay [2], 7.5 µg/mL (≈ 30 µM) in assay [5], 10.3 µg/mL (≈ 41.2 µM) in assay [7] and 4 µg/mL (≈ 16 µM) in assay [8].
